Assay results from ChEMBL document CHEMBL3525963, “Tissue distribution and elimination of [14C]apixaban in rats” (Drug Metab Dispos, 2011).

Assays:
Set-up in all cases: dose 5 mg/kg, dosed compound name [14C]-apixaban, route oral
Conditions in all cases: in vivo
[1] = tested on: Liver; experiment: Biodistribution in female Sprague-Dawley rat liver at 5 mg/kg, po administered as single dose measured after 4 hrs; type: ADME, organism-based
Outline: (§1)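 Quantitative whole-body autoradiography was run after a single 5 mg/kg (100 μCi/kg) oral gavage to fasted female or pregnant SD rats, one rat per time point. Carcasses were frozen in hexane/dry ice, and 40 µm sagittal sections were dried at −20°C for at least 48 h. Sections were exposed to a phosphor plate alongside [14C]glucose standards (0.001–6.5 µCi/g). Results are µg eq/g, with LLOQ 0.037 µg eq/g.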

[2] = tested on: Rattus norvegicus; experiment: Biodistribution in pregnant Sprague-Dawley rat amnion at 5 mg/kg, po administered as single dose measured after 1 hr; type: ADME, organism-based
[3] = tested on: Brain; experiment: Biodistribution in male Sprague-Dawley rat brain at 5 mg/kg, po administered as single dose measured after 24 hrs; type: ADME, organism-based
[4] = tested on: Rattus norvegicus; experiment: Biodistribution in pregnant Sprague-Dawley rat bone marrow at 5 mg/kg, po administered as single dose measured after 48 hrs; type: ADME, organism-based
Outline: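 Fasted pregnant SD rats (n=6, 270-319 g) each received one oral gavage dose of [14C]apixaban, 5 mg/kg (100 μCi/kg), in 0.5% Tween 80/Labrafil. One rat was killed at each of 0.5, 1, 4, 8, 24 and 48 h. Carcasses were frozen in hexane/dry ice, cut into 40 µm sagittal sections, exposed to phosphor plates and quantified against [14C]glucose standards as µg eq/g. LLOQ was 0.037 µg eq/g.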

[5] = tested on: Liver; experiment: Biodistribution in pregnant Sprague-Dawley rat liver at 5 mg/kg, po administered as single dose measured after 8 hrs; type: ADME, organism-based
[6] = tested on: Rattus norvegicus; experiment: Biodistribution in female Sprague-Dawley rat brown fat at 5 mg/kg, po administered as single dose measured after 0.5 hrs; type: ADME, organism-based, Brown adipose tissue
Outline: (§2)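 [14C]apixaban (20 μCi/mL in dosing solution) in 0.5% Tween 80 in Labrafil given by oral gavage to fasted female rats, 206-213 g, at 100 μCi/kg. One rat per time point was euthanized and snap-frozen. Sagittal 40 µm whole-body sections were read by QWBA phosphor imaging against [14C]glucose standards. Results are in µg eq apixaban/g, with LLOQ 0.037 μg eq/g.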

[7] = tested on: Rattus norvegicus; experiment: Biodistribution in pregnant Sprague-Dawley rat pituitary gland at 5 mg/kg, po administered as single dose measured after 48 hrs; type: ADME, organism-based
Outline: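 Pregnant SD rats (270-319 g) were fasted overnight and given one oral gavage of 5 mg/kg (100 μCi/kg) in 0.5% Tween 80 in Labrafil. One rat was euthanized per time point (0.5, 1, 4, 8, 24, 48 h) and the carcass frozen. 40 µm sagittal sections were phosphor-imaged against [14C]glucose standards and results reported as µg eq/g; LLOQ 0.037 µg eq/g.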

[8] = tested on: Rattus norvegicus; experiment: Biodistribution in male Sprague-Dawley rat bone marrow at 5 mg/kg, po administered as single dose measured after 8 hrs; type: ADME, organism-based
Outline: (§3)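 Fasted male rats, 225-252 g, received [14C]apixaban by single oral gavage at 100 μCi/kg in 0.5% Tween 80/Labrafil. One rat was killed per time point and the carcass frozen. Tissue radioactivity was quantified by QWBA (40 µm sagittal sections, phosphor plate, [14C]glucose calibration) as µg eq apixaban/g, with LLOQ 0.037 μg eq/g.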

[9] = tested on: Muscle tissue; experiment: Biodistribution in male Sprague-Dawley rat muscle at 5 mg/kg, po administered as single dose measured after 0.5 hrs; type: ADME, organism-based
Outline: (§4)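 [14C]apixaban (1.0 mg/mL, 20 μCi/mL) in 0.5% Tween 80 in Labrafil, given by oral gavage at 100 μCi/kg to male rats (225-252 g) fasted overnight through 4 h post-dose. One rat per time point. Carcasses frozen in hexane/dry ice and cut into 40 µm sagittal sections. QWBA read on phosphor plates against [14C]glucose standards, reported as µg eq/g. LLOQ 0.037 µg eq/g.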

[10] = tested on: Rattus norvegicus; experiment: Biodistribution in pregnant Sprague-Dawley rat brown fat at 5 mg/kg, po administered as single dose measured after 1 hr; type: ADME, organism-based, Brown adipose tissue
[11] = tested on: Spleen; experiment: Biodistribution in pregnant Sprague-Dawley rat spleen at 5 mg/kg, po administered as single dose measured after 8 hrs; type: ADME, organism-based
[12] = tested on: Rattus norvegicus; experiment: Biodistribution in female Sprague-Dawley rat kidney cortex at 5 mg/kg, po administered as single dose measured after 8 hrs; type: ADME, organism-based; outline: as §2
[13] = tested on: Rattus norvegicus; experiment: Biodistribution in fetal kidney of pregnant Sprague-Dawley rat at 5 mg/kg, po administered as single dose measured after 0.5 hrs; type: ADME, organism-based
Outline: (§5)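 Pregnant rats, 270-319 g and fasted overnight, received [14C]apixaban by oral gavage at 100 μCi/kg in 0.5% Tween 80/Labrafil. One dam per time point was euthanized and frozen in hexane/dry ice. Fetal tissue radioactivity was measured by QWBA on 40 µm sagittal sections calibrated with [14C]glucose standards. Values are in µg eq/g, with LLOQ 0.037 μg eq/g.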

[14] = tested on: Rattus norvegicus; experiment: Biodistribution in pregnant Sprague-Dawley rat amnion at 5 mg/kg, po administered as single dose measured after 8 hrs; type: ADME, organism-based
[15] = tested on: Lung; experiment: Biodistribution in female Sprague-Dawley rat lung at 5 mg/kg, po administered as single dose measured after 1 hr; type: ADME, organism-based
Outline: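 [¹⁴C]Apixaban given by oral gavage at 5 mg/kg (100 μCi/kg) in 0.5% Tween 80 in Labrafil (1.0 mg/mL dosing solution) to rats fasted overnight through 4 h post-dose. One rat per time point; carcass frozen in hexane/dry ice. Quantitative whole-body autoradiography used 40 µm sagittal sections and a phosphor imaging plate calibrated with [¹⁴C]glucose standards (0.001–6.5 μCi/g). Read-out in µg eq apixaban/g; LLOQ 0.037 μg eq/g.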

[16] = tested on: Rattus norvegicus; experiment: Biodistribution in fetal brain of pregnant Sprague-Dawley rat at 5 mg/kg, po administered as single dose measured after 48 hrs; type: ADME, organism-based; outline: as §1
[17] = tested on: Heart; experiment: Biodistribution in pregnant Sprague-Dawley rat heart at 5 mg/kg, po administered as single dose measured after 4 hrs; type: ADME, organism-based
[18] = tested on: Rattus norvegicus; experiment: Biodistribution in fetal blood of pregnant Sprague-Dawley rat at 5 mg/kg, po administered as single dose measured after 1 hr; type: ADME, organism-based; outline: as §5
[19] = tested on: Rattus norvegicus; experiment: Biodistribution in fetal brain of pregnant Sprague-Dawley rat at 5 mg/kg, po administered as single dose measured after 8 hrs; type: ADME, organism-based
Outline: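 Pregnant SD rats received a single oral gavage of [14C]apixaban at 5 mg/kg (100 μCi/kg; 1.0 mg/mL, 20 μCi/mL in 0.5% Tween 80/Labrafil) after fasting, one dam per time point. Frozen carcasses were cut into 40 µm sagittal sections and read by phosphor-imaging QWBA against [14C]glucose standards. Fetal tissue radioactivity is reported as µg eq/g, with LLOQ 0.037 µg eq/g.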

[20] = tested on: Pancreas; experiment: Biodistribution in male Sprague-Dawley rat pancreas at 5 mg/kg, po administered as single dose measured after 0.5 hrs; type: ADME, organism-based; outline: as §4
[21] = tested on: Rattus norvegicus; experiment: Biodistribution in pregnant Sprague-Dawley rat salivary gland at 5 mg/kg, po administered as single dose measured after 8 hrs; type: ADME, organism-based
[22] = Drug level in lactating Sprague-Dawley rat milk at 5 mg/kg, po administered as single dose after 0.5 hrs; type: ADME, organism-based
[23] = tested on: Rattus norvegicus; experiment: Biodistribution in male Sprague-Dawley rat bone marrow at 5 mg/kg, po administered as single dose measured after 0.5 hrs; type: ADME, organism-based; outline: as §3
[24] = tested on: Liver; experiment: Biodistribution in female Sprague-Dawley rat liver at 5 mg/kg, po administered as single dose measured after 72 hrs; type: ADME, organism-based; outline: as §1

Radiolabel recovery [1]: 3.98 ugequiv/g
Radiolabel recovery [2]: 2.12 ugequiv/g
Radiolabel recovery [3]: < 0.037 ugequiv/g
Radiolabel recovery [4]: Not detected assumed BLQ
Radiolabel recovery [5]: 0.65 ugequiv/g
Radiolabel recovery [6]: 0.48 ugequiv/g
Radiolabel recovery [8]: 0.07 ugequiv/g
Radiolabel recovery [9]: 0.2 ugequiv/g
Radiolabel recovery [10]: 0.95 ugequiv/g
Radiolabel recovery [11]: 0.05 ugequiv/g
Radiolabel recovery [12]: 0.42 ugequiv/g
Radiolabel recovery [13]: 0.24 ugequiv/g
Radiolabel recovery [14]: 2.12 ugequiv/g
Radiolabel recovery [15]: 0.883 ugequiv/g
Radiolabel recovery [16]: Not detected assumed BLQ
Radiolabel recovery [17]: 0.83 ugequiv/g
Radiolabel recovery [18]: 0.31 ugequiv/g
Radiolabel recovery [19]: < 0.037 ugequiv/g
Radiolabel recovery [20]: 0.47 ugequiv/g
Radiolabel recovery [21]: 0.08 ugequiv/g
Radiolabel recovery [22]: 2.75 µg/mL
Radiolabel recovery [23]: 0.26 ugequiv/g
Radiolabel recovery [24]: Not detected assumed BLQ
Compound: COc1ccc(-n2nc(C(N)=O)c3c2C(=O)N(c2ccc(N4CCCC[14C]4=O)cc2)CC3)cc1
Radiolabel recovery [7]: Not sampled as not visualised in autoradiograph
